The source of these data is ChEMBL document CHEMBL1137349, “Selective angiotensin II AT2 receptor agonists: arylbenzylimidazole structure-activity relationships” (J Med Chem, 2006).

In assay [1] the target is Type-1 angiotensin II receptor (Rattus norvegicus) (UniProt P25095). As to the kind of experiment: Displacement of [125I]Ang2 from AT1 receptor in rat liver membrane.
Assay [2] deals with NG108-15. As to the kind of experiment: Induction of neurite growth in NG108-15 cells at 0.1 uM after 3 days. Type of assay: functional, cell-based. The method, boiled down: (§1)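 NG108-15 cells, which express only AT2, were plated at 4 × 10⁴ cells per 35 mm dish and grown 3 days with or without 0.1 µM agonist, with Ang II as reference. Micrographs were taken under phase contrast. Cells with at least one neurite longer than the cell body were scored positive, as a percentage of 50–100 total cells.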

Assay [3] has as its system NG108-15. As to the kind of experiment: Induction of neurite growth in NG108-15 cells at 0.1 uM after 3 days in presence of PD-123319. The format is functional, cell-based. The procedure, abridged: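 Here the 0.1 µM agonist was co-incubated with 1 µM of the AT2 antagonist PD 123,319 for 3 days. NG108-15 cells were plated at 4 × 10⁴ per 35 mm dish. The percentage of cells bearing a neurite longer than the cell body was counted from phase-contrast micrographs of 50–100 cells.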

For assay [4], the system named is NG108-15. As to the kind of experiment: Induction of NG108-15 cell death at 1 uM. The format is functional, cell-based. The method, boiled down:
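NG108-15 neuroblastoma × glioma hybrid cells plated at 4 × 10⁴ cells per 35 mm dish and cultured 3 days with test agent across 1 pM to 1 µM. Cells were then examined by phase contrast microscopy and micrographs taken to assess cell death.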

The subject of assay [5] is NG108-15. As to the kind of experiment: Induction of neurite growth in NG108-15 cells relative to control. The format is functional, cell-based. The procedure, abridged: as §1

Calls of active or inactive are those of the source. The rule behind the calls is not given here.

As to `CC(C)Cc1cc(-c2ccc(Cn3ccnc3)cc2)c(S(=O)(=O)NC(=O)OC(C)(C)C)s1`, the Ki in assay [1] is more than 10 µM.
`CCCCc1ccc(S(=O)(=O)NC(=O)OCC)c(-c2ccc(Cn3ccnc3)cc2)c1`: the Ki in assay [1] is more than 10 µM.
`CCCCN(C)C(=O)NS(=O)(=O)c1sc(CC(C)C)cc1-c1ccc(Cn2ccnc2)cc1`: the Ki in assay [1] was more than 10 µM.
In assay [1], `CCCCOC(=O)NS(=O)(=O)c1ccc(CCCC)cc1-c1ccc(Cn2ccnc2)cc1` displayed a Ki of more than 10 µM.
The compound `CCCCS(=O)(=O)NC(=O)c1sc(CC(C)C)cc1-c1ccc(Cn2ccnc2)cc1` displayed a Ki in assay [1] of more than 10 µM.
In assay [1], `CCCCOC(=O)NS(=O)(=O)c1sc(CCCC)cc1-c1ccc(Cn2ccnc2)cc1` displayed a Ki of more than 10 µM.
For the compound `CCCCOC(=O)NS(=O)(=O)c1sc(CCC)cc1-c1ccc(Cn2ccnc2)cc1`, the result in the assay with NG108-15 [2] and in the assay on NG108-15 [4] was Active. The result with NG108-15 [3] was inactive.
As for `COCCOC(=O)NS(=O)(=O)c1sc(CC(C)C)cc1-c1ccc(Cn2ccnc2)cc1`, the Ki in assay [1] is more than 10 µM.
With `CC(C)Cc1cc(-c2ccc(Cn3ccnc3)cc2)c(S(=O)(=O)NC(=O)OC(C)C)s1`, the Ki in assay [1] was more than 10 µM.
For the compound `CCCCS(=O)(=O)NS(=O)(=O)c1sc(CC(C)C)cc1-c1ccc(Cn2ccnc2)cc1`, in assay [1], the Ki is more than 10 µM.
In the case of `Cc1cc(Cn2cnc3c2C[C@@H](C(=O)O)N(C(=O)C(c2ccccc2)c2ccccc2)C3)ccc1N(C)C`, in the assay with NG108-15 [5], the result was inactive.
In turn, `CCCCOC(=O)NS(=O)(=O)c1ccc(OC(C)C)cc1-c1ccc(Cn2ccnc2)cc1` displayed a Ki in assay [1] of more than 10 µM.
In the case of `CCCCOC(=O)NS(=O)(=O)c1ccc(OCCCC)cc1-c1ccc(Cn2ccnc2)cc1`, the result in the assay on NG108-15 [2] and in the assay with NG108-15 [4] was Active. Further, the result in the assay on NG108-15 [3] was inactive.
